Published values gathered from unrelated publications.
Compare with care: the assays were run in different laboratories.

`NS(=O)(=O)c1ccc(-c2cc(Nc3ccc(OC(F)(F)F)cc3)ncn2)cc1` has an AUC(0-t) of 9390 ng·h/mL (male BALB/c mouse; plasma; oral; 20 mg/kg).
`CCOC(=O)c1sc(Nc2ncccn2)nc1-c1ccccn1` has an AUC(0-t) of 448 ng·h/mL (male CD-1 mouse; plasma; intravenous; 2 mg/kg).
With `Cc1c(C(=O)NN2CCCCC2)nc(-c2ccc(Cl)cc2Cl)n1-c1ccc(OS(=O)(=O)CCC(F)(F)F)cc1` the AUC(0-t) was 6.3 µM·h (mouse; plasma; oral; 20 µmol/kg; single dose).
With `Cc1ccc(NC(=O)c2ccc(CN3CCN(C)CC3)cc2)cc1Nc1nccc(-c2cncc(-c3oncc3C)c2)n1` the AUC(0-t) was 37800 ng·h/mL (male C57BL/6 mouse; plasma; oral; 100 mg/kg/day).
The AUC(0-t) of `COc1cc(OC)c2nccc(N3CCc4c(cc(Cn5ccnc5)cc4-c4cn(C)nc4C(F)(F)F)C3=O)c2c1` is reported as 60600 ng·h/mL (male CD-1 mouse; plasma; oral; 50 mg/kg).
For `C=CC(=O)N1CC2CC(n3nc(-c4ccc(C(=O)Nc5ccccn5)cc4)c4c(N)ncnc43)CC2C1` (stereo not shown), the AUC(0-t) was 1120 ng·h/mL (SCID mouse; plasma; oral; 5 mg/kg).
`CN1CCN(c2nccc3nc(-c4ccc(F)c(F)c4)[nH]c23)CC1` has an AUC(0-t) of 3.58 µM·h (mouse; blood; intravenous; 2 mg/kg).
The AUC(0-t) of `CC[C@H](C)[C@@H]1NC(=O)[C@@](C)(NC(=O)[C@H](CCCNC(=N)N)NC(=O)[C@H](CC(C)C)NC(=O)[C@@H](NC(=O)[C@H](CCC(N)=O)NC(=O)[C@H](CC(C)C)NC(C)=O)[C@@H](C)O)CCCC=CCCC[C@@](C)(C(=O)N[C@@H](CC(C)C)C(=O)N[C@@H](Cc2ccc3ccccc3c2)C(N)=O)NC(=O)[C@H](CCCNC(=N)N)NC(=O)[C@H](CCC(N)=O)NC1=O` is reported as 140000 ng·h/mL (male BALB/c mouse; plasma; subcutaneous; 10 mg/kg).
`CNC(=O)c1cc(OC)cc2c(N3CCc4c(cc(Cn5ccnc5)cc4-c4cn(C)nc4C(F)(F)F)C3=O)ccnc12` gave an AUC(0-t) of 3300 ng·h/mL (male CD-1 mouse; plasma; intravenous; 3 mg/kg).
With `CC(C)(C)c1cc(NC(=O)Nc2ccc(Oc3ccnc4[nH]c(=O)cnc34)cc2F)n(-c2ccccc2)n1` the AUC(0-t) was 416 µM·h (BALB/c mouse; plasma; oral; 10 mg/kg).
The AUC(0-t) of `CN1CCN(CC2CCN(c3cncc4[nH]c(-c5cc(F)cc(F)c5)nc34)CC2)CC1` is reported as 3.57 µM·h (mouse; blood; oral; 10 mg/kg).
`CCc1ccc(Cc2cc([C@@H]3O[C@H](CO)[C@@H](O)[C@H](O)[C@H]3O)cc3c2CCC3)cc1` gave an AUC(0-t) of 1440 ng·h/mL (male C57BL/6 mouse; plasma; intravenous; 1 mg/kg).
For `Fc1ccc(-c2nc3c(N4CCC(CN5CCOCC5)CC4)nccc3[nH]2)cc1F`, the AUC(0-t) was 4.17 µM·h (mouse; blood; intravenous; 2 mg/kg).
`CNCCN(C)c1cc(C#N)cc(CCc2cc(C)cc(N)n2)c1` has an AUC(0-t) of 162 ng·h/mL (male BALB/c mouse; plasma; oral; 10 mg/kg).
The AUC(0-t) of `COc1nc(-c2cc(C)c(N[C@@H](C)c3ccc(F)cc3)nn2)ccc1-n1cnc(C)c1` is reported as 4020 ng·h/mL (male CD-1 mouse; plasma; intravenous; 1 mg/kg; single dose).
With `Cc1ccc2cncc(N3CCc4c(cc(Cn5ccnc5)cc4-c4cn(C)nc4C(F)(F)F)C3=O)c2c1` the AUC(0-t) was 36300 ng·h/mL (male CD-1 mouse; plasma; oral; 50 mg/kg).
The AUC(0-t) of `CN1CCC[C@H](CN2c3ccccc3Sc3ccccc32)C1.Cl` is reported as 6920 ng·h/mL (mouse; plasma; intraperitoneal; 32 mg/kg; single dose).
The AUC(0-t) of `Cc1nc(-c2cnc(NC(C)C)n(C)c2=O)ccc1Oc1ccnc(-c2cnn(C)c2)c1` is reported as 113000 ng·h/mL (female mouse; plasma; oral; 15 mg/kg; single dose).
`CN1C(=O)c2ccccc2[S@+]([O-])c2ccc(C(=O)NCCc3cccs3)cc21` gave an AUC(0-t) of 7800 ng·h/mL (male C57BL/6 mouse; plasma; intraperitoneal; 30 mg/kg; single dose).
